From ChEMBL document CHEMBL3525963, “Tissue distribution and elimination of [14C]apixaban in rats” (Drug Metab Dispos, 2011)

Columns and labels:
Conditions in all cases: in vivo
[1] = tested on: Rattus norvegicus; experiment: Biodistribution in pregnant Sprague-Dawley rat kidney cortex at 5 mg/kg, po administered as single dose measured after 24 hrs; format: ADME, organism-based; design: dose 5 mg/kg, dosed compound name [14C]-apixaban, route oral
[2] = tested on: Blood; experiment: Biodistribution in pregnant Sprague-Dawley rat blood at 5 mg/kg, po administered as single dose measured after 24 hrs; format: ADME, organism-based; design: dose 5 mg/kg, dosed compound name [14C]-apixaban, route oral
Outline: (§1)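 Fasted pregnant SD rats (n=6, 270-319 g) each received one oral gavage dose of [14C]apixaban, 5 mg/kg (100 μCi/kg), in 0.5% Tween 80/Labrafil. One rat was killed at each of 0.5, 1, 4, 8, 24 and 48 h. Carcasses were frozen in hexane/dry ice, cut into 40 µm sagittal sections, exposed to phosphor plates and quantified against [14C]glucose standards as µg eq/g. LLOQ was 0.037 µg eq/g.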

[3] = tested on: Rattus norvegicus; experiment: Biodistribution in female Sprague-Dawley rat brown fat at 5 mg/kg, po administered as single dose measured after 72 hrs; format: ADME, organism-based, Brown adipose tissue; design: dose 5 mg/kg, dosed compound name [14C]-apixaban, route oral
Outline: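 Quantitative whole-body autoradiography was run after a single 5 mg/kg (100 μCi/kg) oral gavage to fasted female or pregnant SD rats, one rat per time point. Carcasses were frozen in hexane/dry ice, and 40 µm sagittal sections were dried at −20°C for at least 48 h. Sections were exposed to a phosphor plate alongside [14C]glucose standards (0.001–6.5 µCi/g). Results are µg eq/g, with LLOQ 0.037 µg eq/g.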

[4] = tested on: Rattus norvegicus; experiment: Biodistribution in female Sprague-Dawley rat pituitary gland at 5 mg/kg, po administered as single dose measured after 8 hrs; format: ADME, organism-based; design: dose 5 mg/kg, dosed compound name [14C]-apixaban, route oral
Outline: (§2)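 [14C]apixaban (20 μCi/mL in dosing solution) in 0.5% Tween 80 in Labrafil given by oral gavage to fasted female rats, 206-213 g, at 100 μCi/kg. One rat per time point was euthanized and snap-frozen. Sagittal 40 µm whole-body sections were read by QWBA phosphor imaging against [14C]glucose standards. Results are in µg eq apixaban/g, with LLOQ 0.037 μg eq/g.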

[5] = tested on: Adrenal gland; experiment: Biodistribution in male Sprague-Dawley rat adrenal gland at 5 mg/kg, po administered as single dose measured after 0.5 hrs; format: ADME, organism-based; design: dose 5 mg/kg, dosed compound name [14C]-apixaban, route oral
Outline: (§3)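 [¹⁴C]Apixaban given by oral gavage at 5 mg/kg (100 μCi/kg) in 0.5% Tween 80 in Labrafil (1.0 mg/mL dosing solution) to rats fasted overnight through 4 h post-dose. One rat per time point; carcass frozen in hexane/dry ice. Quantitative whole-body autoradiography used 40 µm sagittal sections and a phosphor imaging plate calibrated with [¹⁴C]glucose standards (0.001–6.5 μCi/g). Read-out in µg eq apixaban/g; LLOQ 0.037 μg eq/g.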

[6] = tested on: Brain; experiment: Biodistribution in pregnant Sprague-Dawley rat brain at 5 mg/kg, po administered as single dose measured after 4 hrs; format: ADME, organism-based; design: dose 5 mg/kg, dosed compound name [14C]-apixaban, route oral
[7] = tested on: Rattus norvegicus; experiment: Biodistribution in fetal brain of pregnant Sprague-Dawley rat at 5 mg/kg, po administered as single dose measured after 0.5 hrs; format: ADME, organism-based; design: dose 5 mg/kg, dosed compound name [14C]-apixaban, route oral
Outline: (§4)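 Pregnant SD rats received a single oral gavage of [14C]apixaban at 5 mg/kg (100 μCi/kg; 1.0 mg/mL, 20 μCi/mL in 0.5% Tween 80/Labrafil) after fasting, one dam per time point. Frozen carcasses were cut into 40 µm sagittal sections and read by phosphor-imaging QWBA against [14C]glucose standards. Fetal tissue radioactivity is reported as µg eq/g, with LLOQ 0.037 µg eq/g.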

[8] = tested on: Heart; experiment: Biodistribution in pregnant Sprague-Dawley rat heart at 5 mg/kg, po administered as single dose measured after 4 hrs; format: ADME, organism-based; design: dose 5 mg/kg, dosed compound name [14C]-apixaban, route oral
[9] = Drug level in lactating Sprague-Dawley rat milk at 5 mg/kg, po administered as single dose; format: ADME, organism-based; design: dose 5 mg/kg, dosed compound name [14C]-apixaban, route oral
Outline: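 Lactating SD rats received a single oral gavage of 5 mg/kg (108 μCi/kg) in 0.5% Tween 80/Labrafil. Three rats were sampled per time point at 0.5-24 h. Oxytocin was given sc 15 min before milking under anesthesia. Milk, blood and plasma were counted in duplicate by liquid scintillation for 10 min and expressed as apixaban equivalents.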

[10] = tested on: Spleen; experiment: Biodistribution in male Sprague-Dawley rat spleen at 5 mg/kg, po administered as single dose measured after 0.5 hrs; format: ADME, organism-based; design: dose 5 mg/kg, dosed compound name [14C]-apixaban, route oral
Outline: (§5)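 [14C]apixaban (1.0 mg/mL, 20 μCi/mL) in 0.5% Tween 80 in Labrafil, given by oral gavage at 100 μCi/kg to male rats (225-252 g) fasted overnight through 4 h post-dose. One rat per time point. Carcasses frozen in hexane/dry ice and cut into 40 µm sagittal sections. QWBA read on phosphor plates against [14C]glucose standards, reported as µg eq/g. LLOQ 0.037 µg eq/g.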

[11] = tested on: Rattus norvegicus; experiment: Biodistribution in fetal liver of pregnant Sprague-Dawley rat at 5 mg/kg, po administered as single dose measured after 1 hr; format: ADME, organism-based; design: dose 5 mg/kg, dosed compound name [14C]-apixaban, route oral
Outline: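 Pregnant rats, 270-319 g and fasted overnight, received [14C]apixaban by oral gavage at 100 μCi/kg in 0.5% Tween 80/Labrafil. One dam per time point was euthanized and frozen in hexane/dry ice. Fetal tissue radioactivity was measured by QWBA on 40 µm sagittal sections calibrated with [14C]glucose standards. Values are in µg eq/g, with LLOQ 0.037 μg eq/g.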

[12] = tested on: Blood; experiment: AUC (0 to infinity) in male Sprague-Dawley rat blood at 5 mg/kg, po administered as single dose; format: ADME, organism-based; design: time infinity, dose 5 mg/kg, dosed compound name [14C]-apixaban, route oral
[13] = tested on: Spleen; experiment: Biodistribution in pregnant Sprague-Dawley rat spleen at 5 mg/kg, po administered as single dose measured after 0.5 hrs; format: ADME, organism-based; design: dose 5 mg/kg, dosed compound name [14C]-apixaban, route oral
[14] = tested on: Rattus norvegicus; experiment: Biodistribution in male Sprague-Dawley rat salivary gland at 5 mg/kg, po administered as single dose measured after 24 hrs; format: ADME, organism-based; design: dose 5 mg/kg, dosed compound name [14C]-apixaban, route oral
[15] = tested on: Rattus norvegicus; experiment: Biodistribution in male Sprague-Dawley rat bone marrow at 5 mg/kg, po administered as single dose measured after 8 hrs; format: ADME, organism-based; design: dose 5 mg/kg, dosed compound name [14C]-apixaban, route oral
Outline: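 Fasted male rats, 225-252 g, received [14C]apixaban by single oral gavage at 100 μCi/kg in 0.5% Tween 80/Labrafil. One rat was killed per time point and the carcass frozen. Tissue radioactivity was quantified by QWBA (40 µm sagittal sections, phosphor plate, [14C]glucose calibration) as µg eq apixaban/g, with LLOQ 0.037 μg eq/g.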

[16] = tested on: Blood; experiment: Biodistribution in female Sprague-Dawley rat blood at 5 mg/kg, po administered as single dose measured after 4 hrs; format: ADME, organism-based; design: dose 5 mg/kg, dosed compound name [14C]-apixaban, route oral; outline: as §3
[17] = tested on: Pancreas; experiment: Biodistribution in male Sprague-Dawley rat pancreas at 5 mg/kg, po administered as single dose measured after 0.5 hrs; format: ADME, organism-based; design: dose 5 mg/kg, dosed compound name [14C]-apixaban, route oral; outline: as §5
[18] = tested on: Rattus norvegicus; experiment: Biodistribution in female Sprague-Dawley rat pituitary gland at 5 mg/kg, po administered as single dose measured after 0.5 hrs; format: ADME, organism-based; design: dose 5 mg/kg, dosed compound name [14C]-apixaban, route oral; outline: as §2
[19] = tested on: Rattus norvegicus; experiment: Biodistribution in male Sprague-Dawley rat salivary gland at 5 mg/kg, po administered as single dose measured after 1 hr; format: ADME, organism-based; design: dose 5 mg/kg, dosed compound name [14C]-apixaban, route oral
[20] = tested on: Rattus norvegicus; experiment: Biodistribution in male Sprague-Dawley rat pituitary gland at 5 mg/kg, po administered as single dose measured after 8 hrs; format: ADME, organism-based; design: dose 5 mg/kg, dosed compound name [14C]-apixaban, route oral
[21] = tested on: Rattus norvegicus; experiment: Biodistribution in fetal brain of pregnant Sprague-Dawley rat at 5 mg/kg, po administered as single dose measured after 1 hr; format: ADME, organism-based; design: dose 5 mg/kg, dosed compound name [14C]-apixaban, route oral; outline: as §4
[22] = tested on: Rattus norvegicus; experiment: Biodistribution in pregnant Sprague-Dawley rat kidney cortex at 5 mg/kg, po administered as single dose measured after 48 hrs; format: ADME, organism-based; design: dose 5 mg/kg, dosed compound name [14C]-apixaban, route oral; outline: as §1

In the case of `COc1ccc(-n2nc(C(N)=O)c3c2C(=O)N(c2ccc(N4CCCC[14C]4=O)cc2)CC3)cc1`, the Radiolabel recovery [1] is reported as 0.05 ugequiv/g, the Radiolabel recovery [2] is reported as “Not detected assumed BLQ” and the Radiolabel recovery [3] is reported as “Not detected assumed BLQ”. The Radiolabel recovery [4] was 0.22 ugequiv/g, the Radiolabel recovery [5] was 0.59 ugequiv/g and the Radiolabel recovery [6] was < 0.037 ugequiv/g. The Radiolabel recovery [7] was < 0.037 ugequiv/g, the Radiolabel recovery [8] was 0.83 ugequiv/g and the Radiolabel recovery [9] was > 96%. The Radiolabel recovery [10] was 0.18 ugequiv/g, the Radiolabel recovery [11] was 0.22 ugequiv/g and the AUC [12] was 4300 ngequiv.hr/g. For the same compound, the Radiolabel recovery [13] was 0.46 ugequiv/g, the Radiolabel recovery [14] was < 0.037 ugequiv/g and the Radiolabel recovery [15] was 0.07 ugequiv/g. It also gave a Radiolabel recovery [16] of 0.35 ugequiv/g, a Radiolabel recovery [17] of 0.47 ugequiv/g and a Radiolabel recovery [18] of 0.43 ugequiv/g. For the same compound, the Radiolabel recovery [19] was 0.72 ugequiv/g, the Radiolabel recovery [20] was 0.07 ugequiv/g and the Radiolabel recovery [21] was 0.05 ugequiv/g. The Radiolabel recovery [22] was “Not detected assumed BLQ”.
